Reference: ChEMBL document CHEMBL1641426, “Microwave assisted one pot synthesis of some novel 2,5-disubstituted 1,3,4-oxadiazoles as antifungal agents” (2011)
≈ marks a conversion by molar mass, not a printed value. Calls of active or inactive are those of the source. The calls are words filed in the database; no cut-off is given here.

Experiments:
Candida albicans [1] = assay: Antifungal activity against Candida albicans assessed as macroscopically visible colonies upto 200 ug/ml after 48 and 72 hrs by standard agar dilution method; assay type: functional, organism-based
How it was run: (§1)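 MIC by standard agar method. Tested against Candida albicans, Fusarium oxysporum, Aspergillus flavus, Aspergillus niger and Cryptococcus neoformans. Dimethyl sulfoxide served as solvent control, and miconazole and fluconazole served as reference standards.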

Aspergillus niger [2] = assay: Antifungal activity against Aspergillus niger assessed as macroscopically visible colonies after 48 and 72 hrs by standard agar dilution method; assay type: functional; how it was run: as §1
Cryptococcus neoformans [3] = assay: Antifungal activity against Cryptococcus neoformans assessed as appearance of macroscopically visible colonies upto 200 ug/ml after 48 and 72 hrs by standard agar dilution method; assay type: functional, organism-based; how it was run: as §1
Aspergillus flavus = assay: Antifungal activity against Aspergillus flavus assessed as macroscopically visible colonies after 48 and 72 hrs by standard agar dilution method; assay type: functional; how it was run: as §1
Fusarium oxysporum = assay: Antifungal activity against Fusarium oxysporum assessed as macroscopically visible colonies after 48 and 72 hrs by standard agar dilution method; assay type: functional; how it was run: as §1
Candida albicans [4] = assay: Antifungal activity against Candida albicans assessed as macroscopically visible colonies after 48 and 72 hrs by standard agar dilution method; assay type: functional; how it was run: as §1
Cryptococcus neoformans [5] = assay: Antifungal activity against Cryptococcus neoformans assessed as appearance of macroscopically visible colonies after 48 and 72 hrs by standard agar dilution method; assay type: functional; how it was run: as §1
Aspergillus niger [6] = assay: Antifungal activity against Aspergillus niger assessed as macroscopically visible colonies upto 200 ug/ml after 48 and 72 hrs by standard agar dilution method; assay type: functional, organism-based; how it was run: as §1

SMILES | Activity (Candida albicans [1]) | MIC (Aspergillus niger [2]) | Activity (Cryptococcus neoformans [3]) | MIC (Aspergillus flavus) | MIC (Fusarium oxysporum) | MIC (Candida albicans [4]) | MIC (Cryptococcus neoformans [5]) | Activity (Aspergillus niger [6])
O=C(c1ccccc1)N1CCC(n2cc(-c3nnc(-c4ccccc4)o3)nn2)CC1 | inactive | 175 µg/mL (≈ 437 µM) | inactive | 150 µg/mL (≈ 375 µM) | 100 µg/mL (≈ 250 µM) | – | – | –
CCN1CCC(n2cc(-c3nnc(-c4cccc(O)c4)o3)nn2)CC1 | – | 20 µg/mL (≈ 58.8 µM) | – | 20 µg/mL (≈ 58.8 µM) | 35 µg/mL (≈ 103 µM) | 35 µg/mL (≈ 103 µM) | 60 µg/mL (≈ 176 µM) | –
c1ccc(-c2nnc(-c3cn(C4CCNCC4)nn3)o2)cc1 | – | 125 µg/mL (≈ 422 µM) | – | 90 µg/mL (≈ 304 µM) | 85 µg/mL (≈ 287 µM) | 80 µg/mL (≈ 270 µM) | 150 µg/mL (≈ 506 µM) | –
COc1cccc(-c2nnc(-c3cn(C4CCN(C)CC4)nn3)o2)c1 | – | 70 µg/mL (≈ 206 µM) | – | 50 µg/mL (≈ 147 µM) | 65 µg/mL (≈ 191 µM) | 60 µg/mL (≈ 176 µM) | 80 µg/mL (≈ 235 µM) | –
CCN1CCC(n2cc(-c3nnc(-c4cccc(Cl)c4)o3)nn2)CC1 | – | 50 µg/mL (≈ 139 µM) | – | 25 µg/mL (≈ 69.7 µM) | 35 µg/mL (≈ 97.5 µM) | 40 µg/mL (≈ 111 µM) | 50 µg/mL (≈ 139 µM) | –
CCN1CCC(n2cc(-c3nnc(-c4ccccc4)o3)nn2)CC1 | – | 80 µg/mL (≈ 247 µM) | – | 60 µg/mL (≈ 185 µM) | 50 µg/mL (≈ 154 µM) | 55 µg/mL (≈ 170 µM) | 80 µg/mL (≈ 247 µM) | –
CCN1CCC(n2cc(-c3nnc(-c4cccc(OC)c4)o3)nn2)CC1 | – | 75 µg/mL (≈ 212 µM) | – | 50 µg/mL (≈ 141 µM) | 60 µg/mL (≈ 169 µM) | 50 µg/mL (≈ 141 µM) | 100 µg/mL (≈ 282 µM) | –
CN1CCC(n2cc(-c3nnc(-c4cccc(Cl)c4)o3)nn2)CC1 | – | 45 µg/mL (≈ 131 µM) | – | 40 µg/mL (≈ 116 µM) | 50 µg/mL (≈ 145 µM) | 55 µg/mL (≈ 160 µM) | 150 µg/mL (≈ 435 µM) | –
OC(Cn1cncn1)(Cn1cncn1)c1ccc(F)cc1F [FLUCONAZOLE] | – | 10 µg/mL (≈ 32.7 µM) | – | 5 µg/mL (≈ 16.3 µM) | 5 µg/mL (≈ 16.3 µM) | 5 µg/mL (≈ 16.3 µM) | 5 µg/mL (≈ 16.3 µM) | –
CN1CCC(n2cc(-c3nnc(-c4ccccc4)o3)nn2)CC1 | – | 80 µg/mL (≈ 258 µM) | – | 60 µg/mL (≈ 193 µM) | 70 µg/mL (≈ 226 µM) | 70 µg/mL (≈ 226 µM) | 90 µg/mL (≈ 290 µM) | –
CC(=O)N1CCC(n2cc(-c3nnc(-c4cccc(C)c4)o3)nn2)CC1 | – | 40 µg/mL (≈ 114 µM) | inactive | 35 µg/mL (≈ 99.3 µM) | 40 µg/mL (≈ 114 µM) | 45 µg/mL (≈ 128 µM) | – | –
CS(=O)(=O)N1CCC(n2cc(-c3nnc(-c4ccccc4)o3)nn2)CC1 | – | 40 µg/mL (≈ 107 µM) | – | 45 µg/mL (≈ 120 µM) | 40 µg/mL (≈ 107 µM) | 35 µg/mL (≈ 93.5 µM) | 55 µg/mL (≈ 147 µM) | –
Clc1ccc(COC(Cn2ccnc2)c2ccc(Cl)cc2Cl)c(Cl)c1 (stereo not given) [MICONAZOLE] | – | 12.5 µg/mL (≈ 30 µM) | – | 12.5 µg/mL (≈ 30 µM) | 25 µg/mL (≈ 60.1 µM) | 25 µg/mL (≈ 60.1 µM) | 25 µg/mL (≈ 60.1 µM) | –
CS(=O)(=O)N1CCC(n2cc(-c3nnc(-c4cccc(Cl)c4)o3)nn2)CC1 | – | 20 µg/mL (≈ 48.9 µM) | – | 15 µg/mL (≈ 36.7 µM) | 25 µg/mL (≈ 61.1 µM) | 25 µg/mL (≈ 61.1 µM) | 50 µg/mL (≈ 122 µM) | –
CN1CCC(n2cc(-c3nnc(-c4cccc(O)c4)o3)nn2)CC1 | – | 35 µg/mL (≈ 107 µM) | inactive | 25 µg/mL (≈ 76.6 µM) | 35 µg/mL (≈ 107 µM) | 40 µg/mL (≈ 123 µM) | – | –
CS(=O)(=O)N1CCC(n2cc(-c3nnc(-c4cccc([N+](=O)[O-])c4)o3)nn2)CC1 | – | 70 µg/mL (≈ 167 µM) | – | 50 µg/mL (≈ 119 µM) | 55 µg/mL (≈ 131 µM) | 40 µg/mL (≈ 95.4 µM) | 90 µg/mL (≈ 215 µM) | –
O=C(c1ccc(Cl)cc1)N1CCC(n2cc(-c3nnc(-c4ccccc4)o3)nn2)CC1 | – | 100 µg/mL (≈ 230 µM) | inactive | 90 µg/mL (≈ 207 µM) | 90 µg/mL (≈ 207 µM) | 150 µg/mL (≈ 345 µM) | – | –
Cc1cccc(-c2nnc(-c3cn(C4CCN(C(=O)c5ccccc5)CC4)nn3)o2)c1 | inactive | – | inactive | 150 µg/mL (≈ 362 µM) | 100 µg/mL (≈ 241 µM) | – | – | inactive
CC(=O)N1CCC(n2cc(-c3nnc(-c4cccc(Cl)c4)o3)nn2)CC1 | – | 25 µg/mL (≈ 67.1 µM) | inactive | 20 µg/mL (≈ 53.6 µM) | 30 µg/mL (≈ 80.5 µM) | 35 µg/mL (≈ 93.9 µM) | – | –
CC(C)(C)OC(=O)N1CCC(n2cc(-c3nnc(-c4ccccc4)o3)nn2)CC1 | – | 150 µg/mL (≈ 378 µM) | inactive | 100 µg/mL (≈ 252 µM) | 125 µg/mL (≈ 315 µM) | 100 µg/mL (≈ 252 µM) | – | –
CS(=O)(=O)N1CCC(n2cc(-c3nnc(-c4cccc(O)c4)o3)nn2)CC1 | – | 15 µg/mL (≈ 38.4 µM) | – | 15 µg/mL (≈ 38.4 µM) | 25 µg/mL (≈ 64 µM) | 30 µg/mL (≈ 76.8 µM) | 100 µg/mL (≈ 256 µM) | –
